Assay results: ChEMBL document CHEMBL1138839, “Antitumor Agents. 239. Isolation, structure elucidation, total synthesis, and anti-breast cancer activity of neo-tanshinlactone from Salvia miltiorrhiza” (2004)
In brackets after ≈: the same amount, converted by molar mass.

What was measured:
[1] = tested on: MCF7; assay: Dose required for reduction in cell growth of human breast cancer MCF-7 cell line; assay type: functional; details: read-out: ED50 (the source's name)
Summary of the method: (§1)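 Freshly trypsinized cells in RPMI-1640 (25 mM HEPES, 0.25% sodium bicarbonate, 10% FBS, 100 μg/mL kanamycin) were seeded at 1500-7500 cells/well and dosed from DMSO-diluted stock. After 3 days they were fixed with cold 50% TCA, stained with 0.4% SRB, and read at 562 nm after dye solubilization. ED50 (50% growth reduction) is the mean of ≥3 independent determinations.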

[2] = tested on: MDA-MB-231; assay: Dose required for reduction in cell growth of human breast cancer MDA-MB-231 cell line; assay type: functional; details: read-out: ED50 (the source's name); summary of the method: as §1
[3] = tested on: MDA-MB-231; assay: Percent inhibition of cell growth in human breast cancer MDA-MB-231 cell line; assay type: functional
[4] = tested on: KB; assay: Percent inhibition of cell growth in vincristine-resistant human nasopharyngeal carcinoma KB cell line; assay type: functional
[5] = tested on: A549; assay: Percent inhibition of cell growth in human lung cancer A549 cell line; assay type: functional
[6] = tested on: A-431; assay: Percent inhibition of human skin cancer A431 cell proliferation; assay type: functional
[7] = tested on: SW-620; assay: Percent inhibition of cell growth in human colon cancer SW620 cell line; assay type: functional
[8] = tested on: MCF7; assay: Percent inhibition of cell growth in human breast cancer MCF-7 cell line; assay type: functional
[9] = tested on: KB; assay: Percent inhibition of cell growth in human nasopharyngeal carcinoma KB cell line; assay type: functional
[10] = tested on: A-431; assay: Effective concentration required for 50% reduction in cell growth of human skin cancer A431 cell line; assay type: functional; details: read-out: ED50 (the source's name); summary of the method: as §1
[11] = tested on: A549; assay: Dose required for reduction in human lung cancer A549 cell proliferation; assay type: functional; details: read-out: ED50 (the source's name); summary of the method: as §1
[12] = tested on: SW-620; assay: Dose required for reduction in cell growth of human colon cancer SW620 cell line; assay type: functional; details: read-out: ED50 (the source's name)
[13] = tested on: MDA-MB-231; assay: cells; assay type: functional; details: Homo sapiens, MDA-MB-231, read-out: ED50
[14] = tested on: LNCaP; assay: Dose required for reduction in cell growth of human AR-dependent prostate cancer LN-CaP cell line; assay type: functional; details: read-out: ED50 (the source's name)
[15] = tested on: PC-3; assay: Dose required for reduction in cell growth of human prostate cancer PC-3 cell line; assay type: functional; details: read-out: ED50 (the source's name)
[16] = tested on: MCF7; assay: Dose required for reduction in cell growth of estrogen positive human breast cancer MCF-7 cell line (ER+); assay type: functional; details: read-out: ED50 (the source's name)
[17] = tested on: SK-BR-3; assay: Dose required for reduction in cell growth of estrogen negative human breast cancer SK-BR-3 cell line(ER-); assay type: functional; details: read-out: ED50 (the source's name)
[18] = cells; assay type: functional; details: Homo sapiens; read-out: ED50 (the source's name)
[19] = tested on: ZR-75-1; assay: Dose required for reduction in cell growth of estrogen positive human breast cancer ZR-75-1 cell line (ER+); assay type: functional; details: read-out: ED50 (the source's name)
[20] = tested on: KB; assay: Dose required for reduction in cell growth of vincristine-resistant human nasopharyngeal carcinoma KB cell line; assay type: functional; details: read-out: ED50 (the source's name)
[21] = tested on: KB; assay: Dose required for reduction in cell growth of human nasopharyngeal carcinoma KB cell line; assay type: functional; details: read-out: ED50 (the source's name)
[22] = tested on: LNCaP; assay: Percent inhibition of cell growth in human AR-dependent prostate cancer LN-CaP cell line; value ranges from 28-36; assay type: functional
[23] = tested on: A-431; assay: Effective dose for reduction in cell growth of human skin cancer A431 cell line; details: A-431, read-out: ED50

| Structure (SMILES) | EC50 [1] [µg/mL] | EC50 [2] [µg/mL] | EC50 [12] [µg/mL] | EC50 [13] [µg/mL] | EC50 [14] [µg/mL] | EC50 [15] [µg/mL] | EC50 [16] [µg/mL] | EC50 [17] [µg/mL] | EC50 [18] [µg/mL] | EC50 [19] [µg/mL] | EC50 [20] [µg/mL] | EC50 [21] [µg/mL] | other results |
| --- | --- | --- | --- | --- | --- | --- | --- | --- | --- | --- | --- | --- | --- |
| C[C@H]1COC2=C1C(=O)C(=O)c1c2ccc2c1CCCC2(C)C [CRYPTOTANSHINONE] | 0.41 (≈ 1.38 µM) | 0.16 (≈ 0.54 µM) |  |  |  |  |  |  |  |  |  |  |  |
| Cc1coc2c1C(=O)C(=O)c1c-2ccc2c(C)cccc12 [TANSHINONE I] | 0.82 (≈ 2.97 µM) | 0.75 (≈ 2.71 µM) |  |  |  |  |  |  |  |  |  |  |  |
| Cc1cccc2c1ccc1c3occ(C)c3c(=O)oc21 | < 2.5 | > 20 | > 10 | > 10 | > 10 | 10 (≈ 37.8 µM) | 0.6 (≈ 2.27 µM) | 0.2 (≈ 0.757 µM) | 16 (≈ 60.5 µM) | 0.3 (≈ 1.14 µM) | > 10 | > 10 | Inhibition [3]: 17%; Inhibition [4]: 9%; Inhibition [5]: 10%; Inhibition [6]: 35%; Inhibition [7]: 22%; Inhibition [8]: 57%; Inhibition [9]: 18%; EC50 [10]: > 10 µg/mL; EC50 [11]: > 20 µg/mL; Inhibition [22]: 36% |
| CC/C(=C(\c1ccccc1)c1ccc(OCCN(C)C)cc1)c1ccccc1.O=C(O)CC(O)(CC(=O)O)C(=O)O [TAMOXIFEN CITRATE] |  |  | 4 | > 8 | 6 | 10 | 5 | 5 | 9 | 5 | 9 | 9 | EC50 [23]: 7 µg/mL |
| Cc1coc2c1C(=O)C(=O)c1c-2ccc2c1CCCC2(C)C [TANSHINONE IIA] | 0.38 (≈ 1.29 µM) | 0.7 (≈ 2.38 µM) |  |  |  |  |  |  |  |  |  |  |  |
